# Source: ChEMBL document CHEMBL3351599, “Extending the N-linked aminopiperidine class to the mycobacterial gyrase domain: pharmacophore mapping from known antibacterial leads” (Eur J Med Chem, 2014)
# Experiments:
# [1] = test system: Mycobacterium tuberculosis; assay: Antimycobacterial activity against Mycobacterium tuberculosis H37Rv after 7 days by microplate alamar blue assay; type: functional; details: 168 h
# Method in brief: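 M. tuberculosis H37Rv inoculum taken from fresh LJ medium, resuspended in 7H9-S (7H9 broth, 0.1% casitone, 0.5% glycerol, OADC), adjusted to McFarland No. 1 and diluted 1:20. Two-fold serial dilutions were tested over a range of 25 to 0.78. Plates were incubated 7 days at 37 °C, then alamar blue was added and incubated overnight. Blue-to-pink colour change read as growth; MIC determined.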
# [2] = (§1) Inhibition of Mycobacterium tuberculosis GyrA/GyrB using relaxed pBR322 as substrate after 30 mins by DNA supercoiling assay
# [3] = test system: Mycobacterium tuberculosis; assay: Inhibition of Mycobacterium tuberculosis GyrA/GyrB using relaxed pBR322 as substrate at 0.97 uM after 30 mins by DNA supercoiling assay
# Method in brief: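 Gyrase supercoiling reaction: GyrA/GyrB heterotetramer (1 U), relaxed pBR322, 1 mM ATP, HEPES-KOH pH 7.9 buffer, 30 min at 37 °C. Compounds were tested in a series of 250, 62.5, 15.6, 3.9 and 0.97. Products were resolved on 1% agarose with ethidium staining, and inhibition was quantified relative to control.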
# [4] = Cytotoxicity against mouse RAW264.7 cells at 100 uM after 48 hrs by MTT assay; type: cell-based; details: read-out: INH
# Method in brief: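 Cells seeded at 5 × 10⁵ per well with test compound at a range of concentrations. Incubated 48 h at 37 °C under 5% CO₂/[…]. MTT reagent (10 mg mL⁻¹ stock) added about 4 h before the end. Plate centrifuged, supernatant removed and formazan dissolved in DMSO. Absorbance read at 560 nm against a blank. Triplicate wells per concentration.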
# [5] = Selectivity index, ratio of CC50 for mouse RAW264.7 cells to MIC for Mycobacterium tuberculosis H37Rv; type: toxicity; details: read-out: Selectivity Index
# Method in brief: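 Ratio of CC50 to MABA MIC against H37Rv. […] MTT was added 4 h before the end, formazan was dissolved in DMSO and absorbance read at 560 nm. Each concentration was run in triplicate.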
# [6] = test system: Mycobacterium tuberculosis; assay: as §1
Compound,MIC [1],IC50 [2],inhibition [3],"cytotoxicity at 48 h, 100 µM [4]",selectivity ratio [5],inhibition [6]
COc1ccc(NC(=S)NC2CCN(CCn3c(=O)ccc4ncc(F)cc43)CC2)cc1,1.71 µM,1.8 µM,> 65%,30.8%,> 58.5,–
O=c1ccc2ncc(F)cc2n1CCN1CCC(NC(=S)Nc2ccc(Cl)cc2)CC1,8.52 µM,3.72 µM,> 62%,40.5%,> 11.7,–
COc1cnc2ccc(=O)n(CCN3CCC(NC(=S)NCc4ccccc4)CC3)c2c1,7.5 µM,1.87 µM,> 94%,33.6%,> 13.3,–
COc1cnc2ccc(=O)n(CCN3CCC(NC(=O)NCc4ccccc4)CC3)c2c1,13.4 µM,1.87 µM,> 97%,28.3%,> 7.45,–
COc1cnc2ccc(=O)n(CCN3CCC(NC(=O)Nc4ccc(F)cc4)CC3)c2c1,0.62 µM,0.078 µM,> 82%,31.5%,> 161,Dose-dependent effect
CC(=O)c1ccc(NC(=O)NC2CCN(CCn3c(=O)ccc4ncc(F)cc43)CC2)cc1,2.91 µM,0.2 µM,> 71%,40.6%,> 34,–
Cc1ccc(NC(=O)NC2CCN(CCn3c(=O)ccc4ncc(F)cc43)CC2)cc1,1.84 µM,0.67 µM,> 73%,29.5%,> 54.3,–
COc1ccc(CNC(=O)NC2CCN(CCn3c(=O)ccc4ncc(F)cc43)CC2)cc1,1.89 µM,0.41 µM,> 93%,32.1%,> 52.9,–
COc1ccc(CNC(=O)NC2CCN(CCn3c(=O)ccc4ncc(OC)cc43)CC2)cc1,3.35 µM,2.76 µM,> 99%,39.5%,> 29.9,–
COc1cnc2ccc(=O)n(CCN3CCC(NC(=S)NCc4ccc(Cl)cc4)CC3)c2c1,1.6 µM,1.53 µM,> 95%,29.4%,> 62.5,–
COc1cnc2ccc(=O)n(CCN3CCC(NC(=O)Nc4ccccc4)CC3)c2c1,14.8 µM,10.4 µM,> 81%,45.8%,> 6.74,–
O=C(NCc1ccc(Cl)cc1)NC1CCN(CCn2c(=O)ccc3ncc(F)cc32)CC1,3.7 µM,2.9 µM,> 92%,42.7%,> 27,–
COc1cnc2ccc(=O)n(CCN3CCC(NC(=S)Nc4ccc([N+](=O)[O-])cc4)CC3)c2c1,6.46 µM,3.9 µM,> 77%,35.8%,> 15.5,–
COc1ccc(CNC(=S)NC2CCN(CCn3c(=O)ccc4ncc(OC)cc43)CC2)cc1,13 µM,3.2 µM,> 96%,19.4%,> 7.71,–
COc1cnc2ccc(=O)n(CCN3CCC(NC(=S)Nc4ccccc4)CC3)c2c1,7.14 µM,5.2 µM,> 74%,37.6%,> 14,–
O=c1ccc2ncc(F)cc2n1CCN1CCC(NC(=S)Nc2ccc([N+](=O)[O-])cc2)CC1,0.91 µM,0.28 µM,> 63%,39.6%,> 110,–
CC(=O)c1ccc(NC(=S)NC2CCN(CCn3c(=O)ccc4ncc(F)cc43)CC2)cc1,21.2 µM,11.3 µM,> 64%,36.5%,> 4.71,–
O=C(Nc1ccc([N+](=O)[O-])cc1)NC1CCN(CCn2c(=O)ccc3ncc(F)cc32)CC1,3.77 µM,0.25 µM,> 70%,38.6%,> 26.5,–
COc1ccc(NC(=O)NC2CCN(CCn3c(=O)ccc4ncc(OC)cc43)CC2)cc1,3.78 µM,0.2 µM,> 86%,29.4%,> 26.4,–
COc1ccc(NC(=O)NC2CCN(CCn3c(=O)ccc4ncc(F)cc43)CC2)cc1,3.23 µM,2.2 µM,> 72%,25.5%,> 30.9,–
O=C(Nc1ccc(Cl)cc1)NC1CCN(CCn2c(=O)ccc3ncc(F)cc32)CC1,1.29 µM,0.3 µM,> 69%,25.7%,> 77.5,–
O=c1ccc2ncc(F)cc2n1CCN1CCC(NC(=S)NCc2ccc(Cl)cc2)CC1,1.64 µM,1.9 µM,> 89%,43.7%,> 61,–
COc1cnc2ccc(=O)n(CCN3CCC(NC(=O)Nc4ccc(Cl)cc4)CC3)c2c1,1.85 µM,0.092 µM,> 83%,28.5%,> 54,–
COc1ccc(NC(=S)NC2CCN(CCn3c(=O)ccc4ncc(OC)cc43)CC2)cc1,13.2 µM,8.6 µM,> 79%,41.5%,> 7.58,–
